An excerpt weighted towards active compounds, which were near 1.9% of everything screened.
SR-BI DiI inh – blocks mouse SR-BI lipid uptake from DiI-HDL. 320,000 tested, 0.96% active. inhibition, % at 12.5 µM. ldlA[mSR-BI] CHO cells, DiI-HDL uptake fluorescence, 3 h;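 active means mean replicate inhibition of at least 70% and a set share of replicates each scoring 70 or more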;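 further: 0% = median of neutral control wells and 100% = median of positive control wells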
Target sequence (Q61009 whole entry, looked up): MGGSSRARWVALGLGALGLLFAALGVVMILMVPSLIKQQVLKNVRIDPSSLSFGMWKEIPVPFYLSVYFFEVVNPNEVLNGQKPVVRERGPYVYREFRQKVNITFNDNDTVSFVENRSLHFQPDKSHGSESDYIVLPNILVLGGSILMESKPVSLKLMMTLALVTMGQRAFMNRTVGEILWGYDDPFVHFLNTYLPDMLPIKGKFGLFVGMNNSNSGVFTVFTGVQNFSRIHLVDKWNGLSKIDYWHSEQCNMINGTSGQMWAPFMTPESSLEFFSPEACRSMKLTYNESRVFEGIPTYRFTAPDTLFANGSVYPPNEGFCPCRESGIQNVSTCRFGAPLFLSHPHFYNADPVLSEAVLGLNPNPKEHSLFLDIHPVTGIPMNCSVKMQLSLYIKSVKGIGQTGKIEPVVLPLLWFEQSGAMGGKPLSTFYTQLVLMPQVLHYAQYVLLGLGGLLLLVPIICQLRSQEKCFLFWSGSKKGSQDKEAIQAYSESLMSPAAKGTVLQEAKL
SR-BI uptake up – SR-BI HDL lipid transfer activation. CHO ldlA[mSR-BI] cells, DiI-HDL uptake fluorescence, 3 h; 100 = double the neutral-control signal. activation, % at 12.5 µM. 320,000 tested, 0.096% active. AID 504775;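 active means mean replicate activation of at least 60% and every replicate at or above 60%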;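 further: 0% = median plate neutral-control signal and 100% = twice that signal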
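material = CHO ldlA[mSR-BI] cells | medium = Ham's F12 with 0.5% BSA, HEPES 25 mM, pH 7.4 | reagent = fluorescent DiI-HDL, 10 µg/mL final | compound dosing = single-point compound dose | incubation = 3 h, 37 °C | measured by = bottom-read fluorescence, 550/595 nm | measure = HDL uptake via cellular fluorescence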
HIV Env fusion – HIV envelope-mediated fusion inhibition; HeLa-JRFL Env/CEM21 cell fusion, luciferase; inhibition, % at 12.3 µM; 360,000 tested, 1.1% active;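 active means mean replicate inhibition score of at least 50 and every replicate individually at or above 50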;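 further: 0% = plate neutral controls and 100% = maraviroc near 300 nM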
Rtt109 HAT inh – blocks Candida albicans Rtt109/Vps75 acetyltransferase activity. inhibition, % at 34.9 µM. AID 540336. 330,000 tested, 0.16% active. purified Rtt109/Vps75, ThioGlo CoA-SH fluorescence, 4 h. Q5AAJ8;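 active means inhibition of at least 50% in every replicate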
N-glyco inh – blocks N-linked glycosylation in D54 reporter cells. D54 ERlucT glycosylation luciferase reporter, 24 h; percent of 100 nM tunicamycin response. 360,000 tested, 0.23% active. AID 588692. reporter increase, % at 12.5 µM;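 active means mean luciferase reporter signal, scaled so untreated is 0 and the glycosylation-blocking control 100, at or above a set limit in every replicate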;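 further: luciferase carries N-glycosylation sites so blocking glycosylation raises the light; 0% = median of neutral control wells and 100% = median of 100 nM tunicamycin wells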
PglD inh – inhibitors of Campylobacter jejuni PglD acetyltransferase; purified PglD enzyme, DTNB colorimetric CoA detection; inhibition, % at 12.5 µM; 360,000 tested, 0.098% active; in the data active means inhibition above about 16%, passing the limit was not always enough
DiI quench – quenches DiI-HDL fluorescence, an SR-BI assay artifact; shares compounds with SR-BI DiI inh; AC50, µM (doses to about 35 µM), without a hit: top-dose activity change, negative = quenching; 470 tested, 20% active; cell-free DiI-HDL fluorescence quenching, 30 min; AID 540326;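 active means quenching, a falling signal, with AC50 below a set limit tied to the top valid dose, actives reach about 32 µM in these data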
The depositor's hits bear a star; ? = inconclusive; . = not tested or not shown; [ ] = dose if it differs, or a comment.

SMILES | SR-BI DiI inh | SR-BI uptake up | HIV Env fusion | Rtt109 HAT inh | N-glyco inh | PglD inh | DiI quench
O=C(C[C@@H]1C=C[C@H](NC(=O)Nc2ccc(F)cc2)[C@H](CO)O1)NCCN1CCCC1 | . | . | 10.8[16.7 µM] | . | . | -3.6 | .
O=C(Nc1cccc(-c2cn3c(n2)SCC3)c1)c1ccc2ccccc2n1 | 76.3* | -76.3 | -56.1 | 3.2 | -4.0 | 1.7 | -5.3%
CNC1=C(N(C(C)=O)c2ccc(Br)cc2)C(=O)c2ccccc2C1=O | 0.0 | 0.0 | . | -1.1 | -22.7 | . | .
O=C(NC(=S)NCc1ccc(F)cc1)c1ccccc1 | -3.7 | 3.7 | . | 8.6 | -0.6 | . | .
O=C(O)CC(C(=O)Nc1cccc(C(F)(F)F)c1)C1CCCO1 (stereo not given) | -17.2 | 17.2 | 31.1 | 23.8 | 3.4 | 0.3 | -3.4%
Cc1cccc(N2CCN(C(=O)Cn3cccc3C(=O)c3ccccc3)CC2)c1C | 73.2* | -73.2 | -3.3 | -4.3 | -1.9 | . | -6.7%
CN1CCc2ccc(NC(=O)c3ccc(C(F)(F)F)cc3)cc2C1 | 82.4* | -82.4 | 1.1 | -9.0 | -3.1 | -3.2 | 1.6%
O=C(Nc1ccc(-c2csc(Nc3ccccc3)n2)cc1)c1cccc(C(F)(F)F)c1 | 113.7* | -113.7 | 8.4 | 1.6 | -9.1 | 1.3 | 1.54µM*
Cc1ccc(C(=O)OCC(=O)Nc2ccccc2)cc1NC(=O)c1ccco1 | -7.8 | 7.8 | -24.5 | 7.1 | -1.0 | 1.4 | .
O=C(NCCc1ccccc1)C1CCN(C(=O)c2sccc2-n2cccc2)CC1 | 80.7* | -80.7 | . | -4.4 | 0.7 | -3.4 | -6.1%
CC(=O)Nc1ccc(NC(=O)COc2ccc(-c3ccc(C#N)cc3)cc2)cc1 | -20.0 | 20.0 | 3.6 | 7.0 | -0.1 | -0.6 | .
CCc1cccc(CC)c1NC(=O)C(NS(=O)(=O)c1cccs1)c1ccccc1 (stereo not given) | 14.7 | -14.7 | -6.5 | 0.3 | 2.2 | -3.6 | .
COC(=O)c1cc2c(ccn2-c2ccc(F)cc2)n1Cc1ccc(C#N)cc1 | 78.0* | -78.0 | . | 3.0 | -3.7 | . | 1.7%
N#Cc1ccccc1S(=O)(=O)N1CCN(C(=O)C2CC(=O)N(c3ccc4c(c3)OCCO4)C2)CC1 (stereo not given) | -0.8 | 0.8 | 8.9 | 9.8 | 1.4 | -0.1 | -10.3%
O=C(Nc1ccccc1)N1CCc2c([nH]c3ccccc23)C1C(F)(F)F (stereo not given) | 27.1 | -27.1 | 2.7 | 1.7 | -0.7 | 1.9 | .
COc1ccc(S(=O)(=O)N2CCC(C(=O)NN3CCCCC3)CC2)cc1OC | -8.6 | 8.6 | 12.2 | -10.9 | 2.7 | 5.2 | -1.9%
CCOC(=O)Nc1nc(-c2ccccc2)c(C(=O)c2ccccc2)s1 | 74.9* | -74.9 | . | 1.8 | 18.6 | 3.8 | -1.8%
CCOC(=O)Nc1cccc(NC(=O)c2cc(OC)cc(OC)c2)c1 | 74.4* | -74.4 | -51.0 | 0.8 | 1.7 | 6.1 | 9.7%
COc1ccc(C(=O)c2sc(Nc3ccccc3)nc2N)cc1 | 45.9 | -45.9 | -21.5 | 3.2 | 24.9 | 0.4 | .
COc1ccc(N2CC(C(=O)N3CCN(S(=O)(=O)c4ccc(F)c(F)c4)CC3)CC2=O)c(OC)c1 (stereo not given) | -3.7 | 3.7 | 5.8 | -1.6 | 0.8 | 1.2 | 6.4%
CCOc1ccccc1N1CC(C(=O)NCCc2ccc(S(N)(=O)=O)cc2)CC1=O (stereo not given) | 2.3 | -2.3 | -69.6 | -8.7 | -0.1 | 1.6 | .
COc1ccccc1CNC(=O)C1CCN(C(=O)c2sccc2-n2cccc2)CC1 | ? | -70.9 | -3.4 | 9.4 | 1.4 | -0.1 | -1.7%
C[C@@]12C(=O)Nc3ccc(Cl)cc3C(=O)N1[C@H]1c3cc(Cl)ccc3OC[C@@H]1[C@@H]2c1ccccc1 | 0.8 | -0.8 | 21.1 | -3.4 | 17.2 | 0.6 | .
CCOC(=O)c1cccc(NC(=O)Nc2cc(OC)ccc2OC)c1 | 109.3* | -109.3 | 7.8 | -4.6 | -1.2 | -2.1 | 4.81µM*
C[C@H]1CN([C@@H](C)CO)C(=O)c2cccc(NS(=O)(=O)c3ccccc3)c2O[C@@H]1CN(C)Cc1ccncc1 | . | . | -8.3[16.7 µM] | . | . | -2.4 | .
SMILES | SR-BI DiI inh | SR-BI uptake up | HIV Env fusion | Rtt109 HAT inh | N-glyco inh | PglD inh | DiI quench
CCSCC1COC(c2cccn2Cc2ccc(C)cc2)=N1 (stereo not given) | ? | -70.1 | -64.8 | -7.3 | -2.9 | 4.1 | -5.3%
Cc1cccc(NC(=O)C2(C)CC3c4ccccc4C2c2ccccc23)c1C (stereo not given) | 8.3 | -8.3 | . | 1.0 | -8.7 | . | 2.3%
CCCCn1nc2cc(C(=O)NC3CCCc4ccccc43)ccc2c1OCC (stereo not given) | 79.5* | -79.5 | 16.5 | -3.7 | -1.3 | -1.0 | -3.1%
CC[C@@H](C)[C@H](NC(=O)Cc1c(C)c2cc3c(C)c(C)oc3c(C)c2oc1=O)C(=O)O | 94.5* | -94.5 | 18.9 | 4.8 | -1.0 | 4.6 | -2.7%
COc1cc(OC)cc(C(=O)Nc2cccc(NC(=O)c3cc(OC)cc(OC)c3)n2)c1 | 81.9* | -81.9 | 1.6 | -7.7 | -1.1 | -4.1 | 5.7%
CCOC(=O)c1cnc2ccccc2c1NCCO | -20.0 | 24.0 | . | 12.8 | 3.1 | -2.3 | .
Cc1c(CCOC(=O)CC23CC4CC(CC(C4)C2)C3)sc[n+]1CC(=O)c1ccccc1 | 18.0 | -18.0 | ? | 20.1 | -2.6 | . | .
CN1CCC2CC1c1cc(-c3ccc(C(F)(F)F)cc3)ccc12 (stereo not given) | -12.2 | 12.2 | . | -8.5 | 1.9 | -1.6 | -4.7%
CCCC(=O)Nc1ccc(Cl)c(NC(=O)c2cccc(OC)c2)c1 | 77.8* | -77.7 | 5.5 | . | -3.8 | . | 1.9%
CN1CCN(c2ccc(NC(=O)c3ccc(C(F)(F)F)cc3)cn2)CC1 | 8.3 | -8.3 | 8.9 | -4.4 | -2.7 | . | .
C[C@@H]1CN([C@@H](C)CO)C(=O)c2cc(C#CCN(C)C)cnc2O[C@H]1CN(C)Cc1ccc(-c2ccccc2)cc1 | . | . | 12.3[16.7 µM] | . | . | -1.8 | .
Cc1cccc(N2CCN(C(=O)CN3C(=O)NC4(CCCCCC4)C3=O)CC2)c1C | 73.4* | -73.4 | 11.6 | -0.1 | 1.3 | -2.8 | -2.9%
COc1cccc2c1C(=O)c1c(O)c3c(c(O)c1C2=O)C[C@@](O)(C(=O)CO)C[C@@H]3O[C@H]1C[C@H](N)[C@@H](O)[C@H](C)O1 | 0.0 | 0.0 | . | 44.5 | -10.1 | -0.6 | .
CO[C@H](CN(C)S(=O)(=O)c1cccc(Cl)c1)[C@@H](C)CN(C(=O)Nc1ccccc1F)[C@H](C)CO | . | . | . | . | . | -1.9 | .
CC(C)(C)OC(=O)N1CSC[C@H]1C(=O)NC[C@H](CC(=O)O)c1ccc(Cl)cc1 | 78.2* | -78.2 | -9.0 | 0.8 | 2.4 | 0.9 | -3.6%
Cc1ccc(S(=O)(=O)NCc2ccc(C(=O)NCCc3ccc(S(N)(=O)=O)cc3)cc2)cc1 | 92.3* | -92.3 | 18.2 | -4.1 | 0.4 | 9.7 | 4.8%
CN(C)c1ccc(/C=C2\Oc3ccc(C#Cc4cccc(N)c4)cc3C2=O)cc1 | ? | -70.3 | . | -3.8 | -3.8 | -3.7 | -13.7%
